In article PMC4186684 (Molecular Pharmaceutics, 2014):
Converted amounts (≈) assume the structure as drawn. Blank lines part the entries; values can stand above or below the compound they belong to.

Assays:
[1] = system: SK-OV-3 cells; assay: Confocal laser scanning microscopy of cellular uptake; type: cell-based, human; settings: 10 μM, 1 h at 37 °C, Opti-MEM I, 488 nm excitation
Procedure, shortened: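 SK-OV-3 cells were seeded on coverslips in complete EMEM at 1 × 10⁵ cells/well and held at 50% confluency. Medium was replaced with fluorescein-labeled test peptide in Opti-MEM I reduced serum medium for 1 h at 37 °C. Cells were washed three times with PBS containing Ca/Mg and mounted. Imaging used 488 nm argon laser excitation and a 505–530 nm band-pass filter. FAM served as the comparison.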

[2] = system: P. aeruginosa (PAO1); assay: MIC by broth microdilution; type: cell-based; settings: Pseudomonas aeruginosa
Procedure, shortened: (§1)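 Cultures were grown overnight in tryptic soy broth at 37 °C, shaken at 175 rpm, then diluted from 1 × 10⁸ to 1 × 10⁵ CFU/mL. Peptides were 5 mM stocks in water, or in 50 mM NH₄HCO₃ for poorly soluble ones. Test compound was mixed 1:39 (v/v) with the suspension, serially 2-fold diluted and incubated statically overnight at 37 °C. MIC was the lowest concentration with no visible growth, in triplicate. Controls were tetracycline (MRSA) and tobramycin (P. aeruginosa).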

[3] = system: methicillin-resistant S. aureus (MRSA, ATCC 43300); assay: MIC by broth microdilution; type: cell-based; settings: Staphylococcus aureus, ATCC43300|MRSA
Procedure, shortened: as §1

[4] = system: MRSA (ATCC 43300); assay: MIC used as basis of the time-kill studies; type: cell-based; settings: Staphylococcus aureus, ATCC43300|MRSA
[5] = system: E. coli (ATCC 35218); assay: MIC used as basis of the time-kill studies; type: cell-based; settings: Escherichia coli, ATCC35218

- intracellular fluorescence / localisation (CLSM) [1]: no significant fluorescence
Compound: 5(6)-Carboxyfluorescein [FAM]

- MIC [2]: 0.731 mg/L (≈ 1.56 µM)
Compound: NC[C@H]1O[C@H](O[C@H]2[C@H](O)[C@@H](O[C@H]3O[C@H](CO)[C@@H](O)[C@H](N)[C@H]3O)[C@H](N)C[C@@H]2N)[C@H](N)C[C@@H]1O [tobramycin]

Compound: CN(C)[C@@H]1C(O)=C(C(N)=O)C(=O)[C@@]2(O)C(O)=C3C(=O)c4c(O)cccc4[C@@](C)(O)[C@H]3C[C@@H]12 [tetracycline]
- MIC [3]: 0.156 mg/L (≈ 0.351 µM)
- MIC [4]: 0.5 mg/L (≈ 1.13 µM)
- MIC [5]: 2 mg/L (≈ 4.5 µM)
